According to PubChem BioAssay:
Activity calls are given as the source filed them.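 How the source made its calls, unless noted: active means viability at or under a set limit in both replicates, limit being median viability minus 3 SD (cut at about 48% in these data, passing the limit was not always enough); inconclusive means at or under the limit in just one replicate; inactive means at or above the limit in both replicates.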

Key:
[1] = HUVEC growth inhibition – cell-based, human, primary screen (AID 575;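 active means viability at or below 30% in both replicate assays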;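 further: 100% = median of untreated cell wells with 0.1% DMSO on each plate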); settings: HUVEC proliferation, CellTiter-Glo luminescence, 72 h; at 10 µM; stronger effect = lower value
Outline: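 System: primary human umbilical vein endothelial cells; Quantity: 1250 endothelial cells in each well; Buffer or medium: supplemented EBM, 2% fetal bovine serum; Doses: one dose, 10 µM final, 0.1% DMSO; Incubation: 72 h compound incubation; Technique: ATP-based CellTiter-Glo luminescent read; Evaluation: percent of median DMSO-control luminescence; Controls: vehicle and MePR control wells.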

[2] = growth inhibitors of H69AR lung tumor, primary screen, human, duplicate replicates (AID 580); settings: H69AR lung tumor cells viability, ATP luminescence, 72 h; at 10 µM; stronger effect = lower value;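 further: 100% = mean luminescence of untreated wells and 0% = no signal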
[3] = reversal of MRP1-mediated doxorubicin resistance, pilot screen, H69AR cells, doxorubicin co-treatment (AID 601;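 active means viability loss from added drug above about 55%, and viability with drug at most 40%, in both replicates, limit read from the data, passing the limit was not always enough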); settings: CellTiter-Glo, 72 h, at 10 µM; for differential viability (reversal): stronger effect = higher value
[4] = 384-well plate pilot, post-Golgi transport modulator project, inhibition of yeast transport mutant growth (AID 636; in the data active means inhibition above about 31%); settings: absorbance 615 nm, about 18 h, stronger effect = higher value
[5] = growth suppression of yeast trafficking mutant, preliminary HTS, modulators of trafficking downstream of Golgi apparatus project, 1536-format plate, OD 615 nm (AID 637; in the data active means inhibition above about 30%); settings: yeast transport mutant growth, absorbance 615 nm, 18 h; stronger effect = higher value
[6] = H69AR cells + 2 uM doxorubicin, measured here: viability with 2 uM doxorubicin, stronger effect = lower value
[7] = H69AR cells, compound alone cytotoxicity

SMILES	viability [1]	viability [2]	differential viability (reversal) ([3]; H69AR cells + 2 uM doxorubicin)	viability [3, 6]	viability [3, 7]	inhibition [4]	inhibition [5]
COc1ccccc1N1CCN(C(=O)C2CC=CCC2C(=O)O)CC1 (configuration not stated)	97.3% (inactive)	93.1% (inactive)	6.56% (inactive)	86.5%	93.1%	-4.61% (inactive)	2.54% (inactive)
COc1cc2c(cc1NCc1ccccn1)oc1ccccc12	78% (inactive)	83.8% (inactive)	-10.3% (inactive)	94.1%	83.8%	-4.13% (inactive)	5.08% (inactive)
CCS(=O)(=O)N1CCC(C(=O)N2CCOCC2)CC1	92.1% (inactive)	98.5% (inactive)	-1.11% (inactive)	99.6%	98.5%	-0.52% (inactive)	-0.16% (inactive)
O=C(Cc1nn[nH]n1)NCCC1=CCCCC1	82.8% (inactive)	95.7% (inactive)	4.6% (inactive)	91.1%	95.7%	-1.04% (inactive)	-4.76% (inactive)
CCCOc1ccc(N2C(=O)CC(SCCN)C2=O)cc1 (configuration not stated)	88.2% (inactive)	108% (inactive)	8.12% (inactive)	100%	108%	-5.47% (inactive)	-3.02% (inactive)
O=C(NCC1CCCO1)C1CC(c2ccc(Cl)c(Cl)c2)=NO1 (configuration not stated)	111% (inactive)	104% (inactive)	-1.44% (inactive)	105%	104%	-0.13% (inactive)	-8.1% (inactive)
Cc1cc(C)n(CCCNC(=O)c2ccc(S(=O)(=O)NCc3ccco3)cc2)n1	97.6% (inactive)	94.2% (inactive)	7.31% (inactive)	86.9%	94.2%	-3.77% (inactive)	3.17% (inactive)
COc1ccc(NC(=O)CSc2nnc(-c3ccncc3)n2CC2CCCO2)c(OC)c1 (configuration not stated)	89.2% (inactive)	104% (inactive)	5.88% (inactive)	97.7%	104%	-6.36% (inactive)	4.13% (inactive)
c1ccc(CCc2nn3c(Cn4cnc5ccccc54)nnc3s2)cc1	75.8% (inactive)	81.8% (inactive)	-3.56% (inactive)	85.4%	81.8%	-1.18% (inactive)	11.4% (inactive)
COCC(=O)N(Cc1ccccc1)c1ccccn1	83.3% (inactive)	90.1% (inactive)	-1.27% (inactive)	91.3%	90.1%	-5.32% (inactive)	9.37% (inactive)
COc1cccc(CC(NC(C)=O)C(=O)NC2CCN(c3c4c(nc5ncnn35)CCC4)CC2)c1 (configuration not stated)	90.4% (inactive)	96.1% (inactive)	8.17% (inactive)	87.9%	96.1%	-6.18% (inactive)	3.17% (inactive)
Cn1c(=O)[nH]c(=O)c2c1nc(N1CCNCC1)n2Cc1cccc2ccccc12	85.5% (inactive)	88.8% (inactive)	2.38% (inactive)	86.4%	88.8%	-1.56% (inactive)	4.76% (inactive)
O=C(Nc1ccc2c(c1)OCO2)OCc1ccccc1	78.9% (inactive)	106% (inactive)	11.4% (inactive)	94.5%	106%	-4.4% (inactive)	2.22% (inactive)
COc1ccc(CCN2C(=O)C3C4C=CC(C4)C3C2=O)cc1OC (configuration not stated)	97.7% (inactive)	99.8% (inactive)	5.05% (inactive)	94.8%	99.8%	-6.71% (inactive)	-4.44% (inactive)
CCCCOc1ccc(C(=O)N2CCC(C)CC2)cc1	111% (inactive)	104% (inactive)	17.9% (inactive)	85.7%	104%	-3.2% (inactive)	0.48% (inactive)
Brc1ccc(-c2nnc3sc(CN4CCC5(CC4)OCCO5)cn23)cc1	113% (inactive)	95.9% (inactive)	7.72% (inactive)	88.1%	95.9%	-2.08% (inactive)	-2.22% (inactive)
CCN(CC)c1ccc2c(c1)C(=O)N(C)C2=O	71.6% (inactive)	84.6% (inactive)	2.22% (inactive)	82.4%	84.6%	-0.66% (inactive)	1.9% (inactive)
CN=C(Nc1ccc2c(c1)OCO2)SC1CC(=O)N(c2ccccc2)C1=O (configuration not stated)	78.3% (inactive)	82.3% (inactive)	-0.04% (inactive)	82.3%	82.3%	-4.93% (inactive)	-0.79% (inactive)
COc1ccc2c(c1)c1c(n2C(C)=O)C(OC(C)=O)=NCC1	92.4% (inactive)	87.4% (inactive)	-0.05% (inactive)	87.5%	87.4%	-5.39% (inactive)	5.71% (inactive)
COc1ccc(Cl)cc1Nc1nc(NCCO)nc(N2CCCC2)n1	55.1% (inactive)	89.3% (inactive)	-10.3% (inactive)	99.6%	89.3%	-7.57% (inactive)	8.41% (inactive)
COc1cccc(C(c2nnnn2Cc2ccccc2)N2CCN(C(=O)c3ccco3)CC2)c1OC (configuration not stated)	77.5% (inactive)	82.3% (inactive)	-9.06% (inactive)	91.4%	82.3%	-1.84% (inactive)	-6.35% (inactive)

SMILES	viability [1]	viability [2]	differential viability (reversal) ([3]; H69AR cells + 2 uM doxorubicin)	viability [3, 6]	viability [3, 7]	inhibition [4]	inhibition [5]
O=C(O)c1ccc(-n2nc(C(F)(F)F)c3c2-c2ccoc2CC3)cc1	70.8% (inactive)	97% (inactive)	9.15% (inactive)	87.9%	97%	0.39% (inactive)	-1.43% (inactive)
Cc1ccc(Nc2nnns2)cc1C	84.6% (inactive)	99.8% (inactive)	10.1% (inactive)	89.7%	99.8%	-1.04% (inactive)	-3.02% (inactive)
Cc1c(C(=O)Nc2ccncc2)oc2c1C(=O)CC(C)(C)C2	95.9% (inactive)	91.3% (inactive)	-5.27% (inactive)	96.6%	91.3%	-8.4% (inactive)	-1.43% (inactive)
COC(=O)Oc1c(Br)c(=O)oc2ccccc12	90.8% (inactive)	83% (inactive)	2.87% (inactive)	80.1%	83%	-0.4% (inactive)	-4.13% (inactive)
O=S1(=O)C=CC(Nc2cccc(Cl)c2)C1 (configuration not stated)	76.3% (inactive)	65.7% (inactive)	-0.23% (inactive)	65.9%	65.7%	-3.68% (inactive)	4.29% (inactive)
COC(=O)c1c(C(=O)OC)n(CCCN)c2ccc(C)cc12	89.1% (inactive)	89.7% (inactive)	4.39% (inactive)	85.3%	89.7%	-0.52% (inactive)	-1.11% (inactive)
COc1nc2ccc(C)cc2cc1-c1noc(-c2cccnc2)n1	103% (inactive)	104% (inactive)	11.8% (inactive)	91.9%	104%	-2.37% (inactive)	-2.54% (inactive)
C/C(Cl)=C\Cn1c(Nc2ccc(C)cc2)nc2c1c(=O)n(C)c(=O)n2C	77.5% (inactive)	72.1% (inactive)	-11.2% (inactive)	83.2%	72.1%	-1.04% (inactive)	1.75% (inactive)
Clc1ccccc1-c1nnc2sc(-c3ccccn3)nn12	93.8% (inactive)	86.3% (inactive)	8.48% (inactive)	77.8%	86.3%	-1.97% (inactive)	4.6% (inactive)
N#Cc1nc(-c2ccccc2Cl)oc1N1CCOCC1	84.2% (inactive)	86.8% (inactive)	3.5% (inactive)	83.3%	86.8%	-3.47% (inactive)	14.1% (inactive)
O=C(CP(=O)(c1ccccc1)c1ccccc1)N1CCCCC1	111% (inactive)	106% (inactive)	19% (inactive)	86.9%	106%	-3.51% (inactive)	6.83% (inactive)
C1=CC2CC1CC2CN1CCN(c2ccccc2)CC1 (configuration not stated)	97.7% (inactive)	91.8% (inactive)	-2.94% (inactive)	94.8%	91.8%	1.45% (inactive)	-1.27% (inactive)
Nc1nc(SCc2nc3scc(-c4cccs4)c3c(=O)[nH]2)n[nH]1	77.5% (inactive)	93.4% (inactive)	-3.9% (inactive)	97.3%	93.4%	-2.67% (inactive)	0.32% (inactive)
Cc1ccccc1C(=O)N1CCC(C(=O)Nc2ccc(S(=O)(=O)N3CCCC3)cc2)CC1	97.1% (inactive)	78.8% (inactive)	-3.87% (inactive)	82.7%	78.8%	-4.55% (inactive)	-3.49% (inactive)
Cc1cc(C(=O)Nc2cc(C)n(Cc3ccc(Cl)cc3)n2)no1	102% (inactive)	94.5% (inactive)	2.41% (inactive)	92.1%	94.5%	1.97% (inactive)	-6.51% (inactive)
Cc1cc(/C=c2/sc3nc4ccccc4n3c2=O)c(C)n1-c1ccccn1	77.6% (inactive)	63% (inactive)	-2.23% (inactive)	65.2%	63%	2.4% (inactive)	-0.48% (inactive)
Cc1ccc(Nc2nc(CSc3nnc(-c4cccs4)o3)cs2)cc1	78.7% (inactive)	90.5% (inactive)	-1.67% (inactive)	92.2%	90.5%	-4.8% (inactive)	-2.22% (inactive)
Cc1nnc(NC2CCCCC2)[nH]c1=O	87.5% (inactive)	87.1% (inactive)	6.85% (inactive)	80.3%	87.1%	-5.19% (inactive)	3.02% (inactive)
COc1ccccc1C1(CC(=O)N2CCOCC2)CCOC(C(C)C)C1 (configuration not stated)	72.7% (inactive)	88.8% (inactive)	-2.17% (inactive)	91%	88.8%	-5.47% (inactive)	-6.03% (inactive)
CCc1nnc(NC(=O)CSc2nnc(Cc3ccccc3)n2-c2ccc(OC)cc2)s1	92.9% (inactive)	84.6% (inactive)	-6.38% (inactive)	90.9%	84.6%	-5.79% (inactive)	-0.63% (inactive)
